Assay outcomes (PubChem BioAssay)
This is a sample that favours compounds with a hit; in the whole collection about 4.8% have one here.
T cruzi repl: T. cruzi replication inhibition; 1.4% of 300,000 active; T. cruzi beta-gal in NIH3T3, luminescence, 90 h; inhibition, % (test concentration not listed);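 active = mean inhibition across valid replicates above about 55%, limit read from the data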;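 note: signal also drops with host cell toxicity which is not excluded here; higher percent means less beta-gal luminescence so fewer parasites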
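assay system = mouse NIH/3T3 fibroblasts infected with β-gal-expressing T. cruzi Tulahuen C4 | input = 5,000 NIH/3T3 host cells per well | buffer or medium = DMEM plus 2% FBS | timing = 3 h host attachment, then at least 90 h co-culture | measured by = GalScreen luminescence, 60 min | evaluation = luminescence reflecting intracellular parasite burden, expressed as percent inhibition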
CSC inhib: cancer stem cell inhibition. inhibition, % at 7.5 µM. 1.1% of 300,000 active. cancer stem cell-like cells viability, luminescence. AID 2717; in the data active = inhibition above about 75%; tested in HMLE shEcad cells
Efflux pump mplx: antifungal efflux pump inhibition, Nile Red retention. S. cerevisiae Candida pump triplex. inhibition, % at 10 µM. 0.44% of 330,000 active. AID 485275;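 active = plate passing quality check with inhibition over a set limit, or well fluorescence over plate mean plus 4 SD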;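 note: Nile Red retained in pooled yeast measured as flow cytometry median fluorescence; higher means more Nile Red kept so more efflux inhibition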
Beta cell apopt: beta cell apoptosis inhibition; protection from apoptosis, % (test concentration not listed); INS-1E cytokine-induced death, ATP luminescence, 48 h; percent of positive-control rescue, neutral wells zero; 0.8% of 300,000 active; AID 435005;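 active = Every replicate reaches about 75%, or at least half do and their mean reaches it too, limit read from the data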;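 note: higher means more ATP so stronger rescue from cytokine killing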
Mot1-301 SUMO: SUMOylation pathway inhibition by Mot1-301 growth rescue; S. cerevisiae Mot1-301 growth rescue, ATP luminescence, 38.5C; percent above DMSO median, 100 means doubled; growth rescue, % at 18.8 µM; 1% of 320,000 active;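 active = every valid replicate shows activation above 250% relative to neutral control wells; inactive = the rest, any valid replicate at or below 250%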
WT yeast gro inh: growth inhibition of WT yeast, mitochondrial fusion screen; mitochondrial fusion phenotypic screen, WT strain; inhibition, % at 10 µM; 2.1% of 190,000 active; in the data active = inhibition above about 58%; tested in S. cerevisiae
Mot1 SUMO dose: yeast SUMO pathway inhibition in dose response | 2,300 tested, under 10 active | S. cerevisiae Mot1-301 galactose growth, ATP luminescence, 24 h; -100 = growth of slx-deleted rescue strain | shares compounds with Mot1-301 SUMO | growth activity, percent, % at 42 µM;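 active = Signal drops as the depositor expects, and the fitted half-maximal dose is no more than ten times the top valid tested dose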;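 note: more negative values mean stronger growth rescue toward the control strain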
Hits are given with their value; 0 = inactive; - = no result given; + = active, no number.

SMILES	T cruzi repl	CSC inhib	Efflux pump mplx	Beta cell apopt	Mot1-301 SUMO	WT yeast gro inh	Mot1 SUMO dose
C=C(C)CNC(=S)N/N=C/c1ccco1	0	0	0	0	0	-	-
CCn1c(SCC(=O)OC)nnc1-c1ccncc1	0	0	0	0	825	0	0
CC1CN(C(=O)CN(C)S(=O)(=O)c2ccc3ccccc3c2)CC(C)O1 (stereo not given)	0	0	0	0	0	-	-
COc1ccc(OCCSc2nnc(CCNC(=O)c3ccc(Cl)c(Cl)c3)n2C)cc1	0	0	0	0	0	0	-
Cc1c(N=Cc2cc(Br)cc(Br)c2O)cccc1C(=O)O	0	0	0	0	919.5	0	0
CCc1ccc(C2CC(c3ccc(Cl)cc3)=NNC2=O)cc1 (stereo not given)	0	0	0	0	0	0	-
Cn1cc(CC(=O)NCCCN2CCCC2=O)c2ccccc21	0	0	0	-	0	0	-
O=C(/C=C/c1ccc(Cl)cc1Cl)Nc1cccc(S(=O)(=O)NC2=NCCCCC2)c1	0	0	0	0	547	0	0
COc1cc(SC)ccc1C(=O)N1CCCCCC1	0	0	0	0	+	0	0
S=C(Nc1ccc(Cl)cc1)N1CCN(Cc2ccccc2)CC1	0	0	0	0	590	0	0
Cc1nn(-c2ccccc2)c(Cl)c1/C=N/NC(=O)c1[nH]ncc1Br	0	0	0	0	0	-	-
O=c1cnc2cc([N+](=O)[O-])ccc2[nH]1	0	0	0	0	847.8	0	0
O=C1CCC(C(=O)N2CCN(c3ccccc3)CC2)CN1CC1CCCCC1 (stereo not given)	0	0	0	0	532	-	0
N/C(Cn1cncn1)=N\NC(=O)c1ccc(Cl)cc1Cl	0	0	0	0	778	0	0
CC1CC(c2ccccc2)NS(=O)(=O)O1 (stereo not given)	0	0	0	0	518	-	0
COc1cc(COc2ccc3c(C)c(CC(=O)O)c(=O)oc3c2C)cc(OC)c1OC	0	0	0	0	628	-	0
CCCc1nnc(NC(=O)c2cn(CC)c3cc(N4CCN(C)CC4)c(F)cc3c2=O)s1	0	0	0	0	644.0	-	0
COc1ccc2c(c1)c(CC(=O)OCC(N)=O)c(C)n2C(=O)c1ccc(Cl)cc1	0	0	0	0	674	-	0
Cc1ccccc1COc1ccc(/C=N/NC(=O)c2nnn(-c3nonc3N)c2CN2CCC(C)CC2)cc1	0	0	0	0	0	-	-
CCc1c(C)c2ccc(OCC(=O)OC(C)C)c(C)c2oc1=O	0	-	0	0	0	0	0
O=C(C1CCN(S(=O)(=O)N2CCC3(CC2)OCCO3)CC1)N1CCC(Cc2ccccc2)CC1	0	0	0	0	398	0	0
COc1ccc(Nc2ncnc3ccccc23)c(OC)c1	0	0	0	0	0	0	-
COc1cc(NC(=S)N2CCN(C(=O)C3CCCO3)CC2)c(OC)cc1Cl (stereo not given)	0	0	0	0	370	0	0
S=C1NCCNC(=S)NCCOCCOCCOCCN1	0	0	0	0	0	0	-
COc1cccc(C2C3=C(N=c4s/c(=C\c5ccc(O)cc5)c(=O)n42)c2ccccc2CC3)c1OC (stereo not given)	0	0	0	0	0	0	-
SMILES	T cruzi repl	CSC inhib	Efflux pump mplx	Beta cell apopt	Mot1-301 SUMO	WT yeast gro inh	Mot1 SUMO dose
CCOC(=O)C1(Cc2ccccc2C)CCCN(S(=O)(=O)CC)C1 (stereo not given)	0	0	0	-	0	-	-
Cc1ccc(S(=O)(=O)N2[C@@H](c3ccccc3F)C(C(=O)O)=CC[C@H]2c2ccc3c(c2)OCO3)cc1	-	0	0	0	497.2	-	0
O=C(c1cccnc1)N1CCN(S(=O)(=O)c2cccc(Cl)c2)CC1	0	0	0	0	0	-	-
CN(C)CCOC(=O)CCc1ccccc1	0	0	0	0	560	0	0
CC(=O)Nc1ccc(C23CC4CC(CC(C4)C2)C3)cc1	0	0	0	0	0	-	-
COCc1cc(C)nc(SCC(=O)Nc2ccc3c(c2)n(C)c(=O)n3C)c1C#N	0	0	0	-	0	-	-
Cc1ccccc1NC(=O)CN1C(=O)NC2(CCc3ccccc32)C1=O (stereo not given)	-	0	0	0	0	-	-
CCNc1nc(NC(C)C)nc(N(C#N)Cc2ccccc2)n1	0	0	0	0	0	0	-
O=C(CCn1cnnn1)Nc1ccc(Cl)cc1Cl	0	-	0	0	721	0	0
CN(CC(=O)Nc1sccc1C#N)Cc1ccccc1	0	0	0	0	487	0	0
O=C(CSc1nncs1)NCCCc1ccccc1	0	-	0	0	0	0	-
CC(C)(C)n1nnnc1C(c1ccc(Cl)cc1)N(Cc1cccnc1)Cc1ccco1 (stereo not given)	0	0	0	0	436.7	68.2	0
COc1cc(C(=O)N/N=C/c2ccccn2)cc(OC)c1OC	0	0	0	-	935	0	0
O=C(CSc1nc(Cc2ccccc2)nc2ccccc12)Nc1nc2c(s1)CCCC2	0	-	0	-	0	0	-
CCN1CCN(CC(=O)N2c3ccccc3Sc3ccccc32)CC1	0	0	0	0	0	-	-
Cc1cc(C)nc(-n2nc(C)cc2NC(=O)CNCc2ccccc2)n1	0	0	0	-	+	0	0
C/C(=N\NC(=O)CCn1nnc2ccccc21)c1ccco1	0	0	0	0	0	-	-
C/C(=N/NC(=O)c1ccc(C)s1)c1cccc(NC(=O)c2ccoc2C)c1	0	0	0	0	0	-	-
COc1ccc2c(c1)c(CC(=O)OCC(=O)O)c(C)n2C(=O)c1ccc(Cl)cc1	0	-	0	-	-	0	-
CCOC(=O)CCN(c1ccccc1)S(=O)(=O)c1ccc(-c2ccc(=O)[nH]n2)s1	0	-	0	0	588	-	0
CCn1c(SCC(=O)Nc2nc(-c3ccccc3)cs2)nnc1-c1ccccc1	0	0	0	0	570	0	0
CNc1ncc(C(=O)c2ccc(Cl)c(Cl)c2)s1	0	0	0	0	0	0	-
COc1ccc(CNc2ncnc3c2[nH]c2ccccc23)cc1	0	0	0	0	0	-	-
O=C(CCl)Nc1cc(-c2ccccc2)nn1-c1ccccc1	0	0	0	0	0	0	-
COc1ccc(OC)c(NC(=O)CNC(=O)Cn2ccc3ccccc3c2=O)c1	0	0	0	-	503.4	0	0
NS(=O)(=O)c1cccc(NC(=O)CSc2nnnn2-c2ccccc2)c1	0	0	0	0	375	-	0
O=C(CSc1ncccn1)c1ccccc1Br	0	0	0	0	436	0	0
